# Assay results published in ChEMBL document CHEMBL4699419, “Antileishmanial assessment of isoxazole derivatives against L. donovani” (RSC Med Chem, 2020).
# Legend:
# Leishmania donovani [1] = experiment: Antileishmanial activity against late log phase promastigote stage of Leishmania donovani MHOM/IN/80/Dd8 harboring luciferase reporter gene incubated for 72 hrs by Steady-Glo luminescence assay; type: functional, organism-based
# Procedure, shortened: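 Luciferase-transfected promastigotes kept at 25 ± 1 °C in medium 199 + 10% heat-inactivated FCS + G418 (20 μg ml–1). Late-log cells (5 × 10^5 per well) grown 72 h with graded compound concentrations from DMSO, DMSO dilution controls. Aliquot mixed 1:1 with Steady-Glo, luminescence (RLU) read; % inhibition vs control. IC50 by Probit regression, three independent experiments.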
# Leishmania donovani [2] = experiment: Antileishmanial activity against Leishmania donovani MHOM/IN/80/Dd8 promastigotes harboring luciferase reporter gene infected in mouse J774 cells assessed as inhibition of amastigote growth incubated for 72 hrs by Steady-Glo luminescence assay; type: functional, organism-based
# Procedure, shortened: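 J774A.1 mouse macrophages (2 × 10^5 per well, RPMI-1640 + 10% FCS, 37 °C CO2) infected after 24 h with stationary-phase luciferase-transgenic promastigotes at 1:10 macrophage:parasite; compounds in complete medium for 72 h at 37 °C. Medium swapped for PBS, Steady-Glo added, luminescence read; % inhibition vs untreated control RLU. IC50 by Probit log dose/response regression, three independent experiments.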
# [3] = Cytotoxicity against mouse J774A1 cells assessed as reduction in cell viability incubated for 48 hrs by MTT assay; type: cell-based, J774.A1
# Procedure, shortened: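 J774A.1 macrophages, 0.2 × 10^6 per well, incubated overnight at 37 °C in 5% CO2, then exposed to compounds in DMSO for 48 h, with DMSO dilutions as controls. Viability read by MTT formazan at 600 nm. CC50 = 50% viability reduction versus medium-only cells, from probit regression; three independent experiments.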
# [4] = Selectivity index, ratio of CC50 for mouse J774.A1 cells to IC50 for amastigote form of Leishmania donovani MHOM/IN/80/Dd8; type: toxicity; conditions: read-out: Ratio CC50/IC50
# Procedure, shortened: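 Macrophages infected at a 1:10 ratio with stationary promastigotes, then treated 72 h at 37 °C; luminescence read with Steady-Glo. IC50 values from probit analysis.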
# [5] = Leishmania donovani, MHOM/IN/80/Dd8, 72 h, read-out: IC50
# [6] = Leishmania donovani, MHOM/IN/80/Dd8, J774, 72 h, read-out: IC50
SMILES,IC50 (Leishmania donovani [1]),IC50 (Leishmania donovani [2]),IC50 (Leishmania donovani [1]; [5]) [µM],IC50 (Leishmania donovani [2]; [6]) [µM],CC50 at 48 h [3] [µM],selectivity ratio [4]
COC(=O)c1c(NCc2ccc(F)cc2)noc1-c1ccc([N+](=O)[O-])cc1,Not Active,Not Active,–,–,–,–
COC(=O)c1c([N+](=O)[O-])noc1-c1cccc([N+](=O)[O-])c1,–,Not Active,2.49,–,–,–
COC(=O)c1c(NCCNc2cc(C(F)(F)F)nc3c(C(F)(F)F)cccc23)noc1-c1ccc([N+](=O)[O-])cc1,–,–,10.1,18.1,73,4.03
O=C(NCCN1CCOCC1)c1c([N+](=O)[O-])noc1-c1ccc(Cl)cc1,Not Active,Not Active,–,–,–,–
COC(=O)c1c(NCCCNc2ccnc3cc(Cl)ccc23)noc1-c1cc2c(cc1[N+](=O)[O-])OCO2,–,–,7.75,16.1,73.6,4.55
COC(=O)c1c(NCCCNc2ccnc3cc(Cl)ccc23)noc1-c1ccccc1[N+](=O)[O-],–,Not Active,1.98,–,–,–
O=C(NCc1ccc(F)cc1)c1c([N+](=O)[O-])noc1-c1ccc([N+](=O)[O-])cc1,Not Active,Not Active,–,–,–,–
COC(=O)c1c(NCCCNc2ccnc3cc(Cl)ccc23)noc1-c1ccccc1F,–,Not Active,16.8,–,–,–
O=C(NCc1cccc(Cl)c1Cl)c1c([N+](=O)[O-])noc1-c1ccc(Cl)cc1Cl,–,–,3.49,1.41,81.8,58
CCN(CC)CCNc1noc(-c2ccc(Cl)cc2Cl)c1C(=O)OC,Not Active,Not Active,–,–,–,–
CCN(CC)CCNc1noc(-c2ccc([N+](=O)[O-])cc2)c1C(=O)OC,–,–,26,8.15,69.2,8.49
COC(=O)c1c(NCc2ccccc2)noc1-c1cc2c(cc1[N+](=O)[O-])OCO2,–,Not Active,> 50,–,–,–
O=C(NCc1ccccc1)c1c([N+](=O)[O-])noc1-c1ccc(Cl)cc1Cl,–,Nd(Toxic),1.32,–,–,–
O=C(NCc1ccccc1)c1c([N+](=O)[O-])noc1-c1ccc(Cl)cc1,Not Active,Not Active,–,–,–,–
COC(=O)c1c(NCCNc2cc(C(F)(F)F)nc3c(C(F)(F)F)cccc23)noc1-c1ccc(Cl)cc1Cl,–,–,48.2,20.3,99,4.86
COC(=O)c1c(NCc2cccc(OC)c2)noc1-c1cc2c(cc1[N+](=O)[O-])OCO2,Not Active,Not Active,–,–,–,–
COC(=O)c1c([N+](=O)[O-])noc1-c1ccc(Cl)cc1,–,Not Active,1.79,–,–,–
O=C(c1c([N+](=O)[O-])noc1-c1ccc([N+](=O)[O-])cc1)N1CCOCC1,–,–,2.71,15.6,66,4.22
COC(=O)c1c(NCc2cccc(OC)c2)noc1-c1ccc([N+](=O)[O-])cc1,Not Active,Not Active,–,–,–,–

SMILES,IC50 (Leishmania donovani [1]),IC50 (Leishmania donovani [2]),IC50 (Leishmania donovani [1]; [5]) [µM],IC50 (Leishmania donovani [2]; [6]) [µM],CC50 at 48 h [3] [µM],selectivity ratio [4]
COC(=O)c1c(NCc2ccc(OC)cc2OC)noc1-c1ccc([N+](=O)[O-])cc1,Not Active,Not Active,–,–,–,–
COc1cccc(CNC(=O)c2c([N+](=O)[O-])noc2-c2ccc(Cl)cc2Cl)c1,–,–,3.02,11.3,61.1,5.41
COC(=O)c1c(NCc2ccc(OC)c(OC)c2)noc1-c1ccc(Cl)cc1Cl,–,–,4.49,2.37,7.58,3
COC(=O)c1c([N+](=O)[O-])noc1-c1cccc(-c2cnco2)c1,–,–,0.77,4.8,19.7,3.6
COC(=O)c1c(NCCCN2CCOCC2)noc1-c1cc2c(cc1[N+](=O)[O-])OCO2,–,–,27.8,17,65,3.82
COC(=O)c1c(NCCCN2CCOCC2)noc1-c1ccc([N+](=O)[O-])cc1,–,–,33.8,4.53,71.8,15.8
O=C(NCc1ccc(F)cc1)c1c([N+](=O)[O-])noc1-c1ccc(Cl)cc1,–,–,1.16,19.4,91.9,4.72
CC(C)CCNC(=O)c1c([N+](=O)[O-])noc1-c1ccc([N+](=O)[O-])cc1,–,–,3.01,17.4,67,3.85
COc1ccc(CNC(=O)c2c([N+](=O)[O-])noc2-c2ccc(Cl)cc2Cl)cc1OC,–,–,5.24,1.95,81.8,41.9
O=C(NCCN1CCOCC1)c1c([N+](=O)[O-])noc1-c1ccc([N+](=O)[O-])cc1,–,–,2.83,21.9,76.5,3.49
COc1ccc(CNC(=O)c2c([N+](=O)[O-])noc2-c2ccc([N+](=O)[O-])cc2)cc1OC,–,Nd(Toxic),1.3,–,–,–
COc1ccc(CNC(=O)c2c([N+](=O)[O-])noc2-c2ccc([N+](=O)[O-])cc2)cc1,–,–,3.52,2.06,69.6,33.8
COC(=O)c1c(NCc2ccc(OC)c(OC)c2)noc1-c1cc2c(cc1[N+](=O)[O-])OCO2,Not Active,Not Active,–,–,–,–
O=C(NCc1ccccc1)c1c([N+](=O)[O-])noc1-c1ccc([N+](=O)[O-])cc1,Not Active,Not Active,–,–,–,–
COC(=O)c1c([N+](=O)[O-])noc1-c1cccc(-c2cccs2)c1,–,Not Active,38.4,–,–,–
COC(=O)c1c(NCc2ccc(C(C)(C)C)cc2)noc1-c1ccc(Cl)cc1Cl,–,–,> 50,> 50,–,–
COc1cccc(CNC(=O)c2c([N+](=O)[O-])noc2-c2ccc([N+](=O)[O-])cc2)c1,Not Active,Not Active,–,–,–,–
COC(=O)c1c(NCc2ccc(OC)cc2OC)noc1-c1cc2c(cc1[N+](=O)[O-])OCO2,Not Active,Not Active,–,–,–,–
COC(=O)c1c(NCc2ccc(OC)cc2)noc1-c1cc2c(cc1[N+](=O)[O-])OCO2,Not Active,Not Active,–,–,–,–

SMILES,IC50 (Leishmania donovani [1]),IC50 (Leishmania donovani [2]),IC50 (Leishmania donovani [1]; [5]) [µM],IC50 (Leishmania donovani [2]; [6]) [µM],CC50 at 48 h [3] [µM],selectivity ratio [4]
COC(=O)c1c([N+](=O)[O-])noc1-c1ccccc1,–,Not Active,2.17,–,–,–
COC(=O)c1c([N+](=O)[O-])noc1-c1ccc(C(F)(F)F)cc1,–,Not Active,0.66,–,–,–
O=C(NCc1cccc(Cl)c1Cl)c1c([N+](=O)[O-])noc1-c1ccc([N+](=O)[O-])cc1,Not Active,Not Active,–,–,–,–
COC(=O)c1c([N+](=O)[O-])noc1-c1ccc(F)cc1,–,Not Active,2.1,–,–,–
COC(=O)c1c(NCc2ccc(OC)c(OC)c2)noc1-c1ccc([N+](=O)[O-])cc1,Not Active,Not Active,–,–,–,–
COC(=O)c1c([N+](=O)[O-])noc1-c1ccc(Cl)c(Cl)c1,–,Not Active,1.11,–,–,–
O=C(NCc1cccc(Br)c1)c1c([N+](=O)[O-])noc1-c1ccc([N+](=O)[O-])cc1,Not Active,Not Active,–,–,–,–
COC(=O)c1c([N+](=O)[O-])noc1-c1ccccc1[N+](=O)[O-],–,Not Active,4.01,–,–,–
CC(C)CCNC(=O)c1c([N+](=O)[O-])noc1-c1ccc(Cl)cc1,Not Active,Not Active,–,–,–,–
O=C(NCc1cccc(Br)c1)c1c([N+](=O)[O-])noc1-c1ccc(Cl)cc1,Not Active,Not Active,–,–,–,–
CCCNC(=O)c1c([N+](=O)[O-])noc1-c1ccc(Cl)cc1,Not Active,Not Active,–,–,–,–
O=C(O)c1c([N+](=O)[O-])noc1-c1ccc([N+](=O)[O-])cc1,–,Not Active,19,–,–,–
O=C(O)c1c([N+](=O)[O-])noc1-c1cc2c(cc1[N+](=O)[O-])OCO2,Not Active,Not Active,–,–,–,–
CCN(CC)CCNc1noc(-c2cc3c(cc2[N+](=O)[O-])OCO3)c1C(=O)OC,Not Active,Not Active,–,–,–,–
COC(=O)c1c([N+](=O)[O-])noc1-c1ccc([N+](=O)[O-])cc1,–,Not Active,0.67,–,–,–
O=C(Nc1ccccc1)c1c([N+](=O)[O-])noc1-c1ccc([N+](=O)[O-])cc1,Not Active,Not Active,–,–,–,–
COC(=O)c1c(NCc2ccc(OC)cc2)noc1-c1ccc([N+](=O)[O-])cc1,Not Active,Not Active,–,–,–,–
O=C(c1c([N+](=O)[O-])noc1-c1ccc(Cl)cc1)N1CCOCC1,Not Active,Not Active,–,–,–,–
